Here are results for 13 compounds from ChEMBL document CHEMBL1250525, “Structure-activity relationships in 1,4-benzodioxan-related compounds. 10. Novel α1-adrenoreceptor antagonists related to openphendioxan: synthesis, biological evaluation, and α1d computational study” (Bioorg Med Chem, 2010).

Test [1] deals with T1, Alpha-1B adrenergic receptor (Homo sapiens, UniProt P35368).
T1 sequence (P35368 whole entry): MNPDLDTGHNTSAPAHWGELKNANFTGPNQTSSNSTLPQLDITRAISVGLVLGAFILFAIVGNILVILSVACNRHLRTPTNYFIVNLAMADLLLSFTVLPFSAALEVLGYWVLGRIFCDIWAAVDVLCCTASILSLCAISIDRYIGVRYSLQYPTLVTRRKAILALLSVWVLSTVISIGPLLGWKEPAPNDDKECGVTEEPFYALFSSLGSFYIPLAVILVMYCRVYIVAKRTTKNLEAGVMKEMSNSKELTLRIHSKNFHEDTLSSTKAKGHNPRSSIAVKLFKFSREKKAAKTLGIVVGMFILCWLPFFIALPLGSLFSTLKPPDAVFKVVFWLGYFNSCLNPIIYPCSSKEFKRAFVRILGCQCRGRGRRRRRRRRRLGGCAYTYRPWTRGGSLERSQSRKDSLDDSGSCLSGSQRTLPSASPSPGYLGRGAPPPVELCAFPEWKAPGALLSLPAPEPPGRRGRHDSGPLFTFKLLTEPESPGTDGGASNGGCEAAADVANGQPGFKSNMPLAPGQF
Kind of test: Displacement of [3H]prazosin from human adrenergic Alpha-1B expressed in CHO cells. The format is cell-based. In a few lines:
(§1)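 Membranes (30 µg protein) from CHO cells stably expressing each cloned human α1 subtype, labelled with [3H]prazosin. Nonspecific binding with 10 µM phentolamine. Stopped with ice-cold Tris–HCl and filtration on 0.2% polyethyleneimine-treated glass-fibre filters. Ki from IC50 by Cheng–Prusoff, nonlinear fitting. Mean ± SE of 2–3 experiments in triplicate.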

Test [2] concerns the target T2, Alpha-1D adrenergic receptor (Homo sapiens, UniProt P25100).
T2 sequence (P25100 whole entry): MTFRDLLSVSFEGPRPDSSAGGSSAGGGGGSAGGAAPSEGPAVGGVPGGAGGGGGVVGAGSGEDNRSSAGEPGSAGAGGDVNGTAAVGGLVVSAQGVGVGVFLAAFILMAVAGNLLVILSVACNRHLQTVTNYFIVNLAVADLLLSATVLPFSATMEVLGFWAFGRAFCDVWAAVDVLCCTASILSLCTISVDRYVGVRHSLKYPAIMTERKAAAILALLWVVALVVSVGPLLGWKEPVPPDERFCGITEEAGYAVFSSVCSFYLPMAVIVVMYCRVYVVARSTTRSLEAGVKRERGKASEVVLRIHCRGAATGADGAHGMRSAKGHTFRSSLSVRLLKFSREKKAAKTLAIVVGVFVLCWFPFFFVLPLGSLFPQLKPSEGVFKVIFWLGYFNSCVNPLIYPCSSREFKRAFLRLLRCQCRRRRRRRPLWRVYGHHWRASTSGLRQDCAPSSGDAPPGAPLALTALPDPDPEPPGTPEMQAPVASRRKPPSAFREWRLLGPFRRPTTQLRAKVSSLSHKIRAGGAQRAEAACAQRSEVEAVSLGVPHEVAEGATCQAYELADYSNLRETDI
Kind of test: Displacement of [3H]prazosin from human adrenergic Alpha-1D expressed in CHO cells. The format is cell-based. In a few lines:
as §1
In general terms: Displacement assays read how much labelled ligand stays bound in the presence of the test substance.

For orientation: Ki means the dissociation constant of the complex between target and ligand, obtained from inhibition or displacement. A lower Ki goes with higher affinity. Take `COc1cccc([N+](=O)[O-])c1OCCNCCOc1ccccc1OCc1ccccc1`: the values for the Ki in test [1] and in test [2] were 5.01 nM and 0.513 nM, respectively.
For `COc1cccc(OC)c1CCCNCCOc1ccccc1OCc1ccccc1`, in that order: 6.92 nM and 1.2 nM.
In the case of `COc1ccccc1OCCNCCOc1ccccc1OCc1ccccc1`, the Ki in test [1] was 20 nM; in test [2], 3.98 nM.
On the same counts, the results for `c1ccc(COc2ccccc2OCCNCCOc2ccccc2)cc1` are 100 nM and 17.8 nM.
For `COc1cccc(C)c1OCCNCCOc1ccccc1OCc1ccccc1`, in that order: 5.01 nM and 0.912 nM.
On the same counts, the results for `Cc1cccc(C)c1OCCNCCOc1ccccc1OCc1ccccc1` are 100 nM and 14.1 nM.
With `COc1cccc(OC)c1[S+]([O-])CCNCCOc1ccccc1OCc1ccccc1` (stereo unspecified), the Ki in test [1] was 15.8 nM; in test [2], 2.75 nM.
For `COc1cccc(OC)c1SCCNCCOc1ccccc1OCc1ccccc1`, in that order: 0.501 nM and 0.178 nM.
For `CCOc1cccc(OCC)c1OCCNCCOc1ccccc1OCc1ccccc1`, in that order: 0.794 nM and 0.389 nM.
For `Clc1cccc(Cl)c1OCCNCCOc1ccccc1OCc1ccccc1`, in that order: 79.4 nM and 7.08 nM.
On to `COc1cccc(Cl)c1OCCNCCOc1ccccc1OCc1ccccc1`, for which the Ki in test [1] is 7.94 nM; in test [2], 0.741 nM.
On the same counts, the results for `CCOc1ccccc1OCCNCCOc1ccccc1OCc1ccccc1` are 12.6 nM and 3.72 nM.
On the same counts, the results for `Oc1cccc(O)c1OCCNCCOc1ccccc1OCc1ccccc1` are 100 nM and 15.1 nM.
